# proCasp7 act: procaspase-7 activators, primary screen, counter-screen for procaspase-3 activator project, biochemical, absorbance, HTS, human | Caspase-7 (Homo sapiens), P55210 | recombinant procaspase-7, Ac-DEVD-pNA absorbance 405 nm; D23A/D198A/D206A triple mutant, cannot self-cleave; scale: DMSO 0, 5 µM enzyme 100 | activation, % at 8.5 µM | 330,000 tested, 0.093% active | AID 463210, 2010;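 active = percent activation above the screen-wide mean plus 3 SD, cut at about 25% in these data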
#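 Test system: Procaspase-7 triple mutant (PC-7 D3A). Also added: Ac-DEVD-pNA substrate, 400 µM as added. Schedule: 1 h enzyme–compound preincubation and 2 h substrate reaction, both 25 °C. Signal: p-Nitroaniline absorbance at 405 nm, read at 0 and 120 min. Control set: low DMSO alone, high DMSO plus 5 µM PC-7.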
# proCasp3 act: activators of human procaspase-3 D3A mutant, primary screen, biochemical, absorbance, PC-3 D3A mutant, single concentration; 330,000 tested, 0.11% active; recombinant procaspase-3 D3A, Ac-DEVD-pNA absorbance 405 nm; AID 463141, 2010; activation, % at 8.5 µM;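 active = activation above the mean of all tested compounds plus 3 SD, cut at about 21% in these data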;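 also: 0% = DMSO alone and 100% = DMSO wells spiked with extra 5 µM PC-3 D3A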
#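 Compound: 8.5 µM single point, 0.8% DMSO / Material: Autoprocessing-dead procaspase-3 D3A mutant enzyme / Timing: 1 h preincubation plus 2 h reaction at 25 °C / Medium: Zinc-free HEPES/NaCl buffer with 0.01% Triton X-100 at pH 7.4 / Technique: 405 nm absorbance of p-nitroaniline, reads at 0 and 120 min / Repeats: one well per compound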
# PLC-beta3 inh: human PLC-beta3 inhibitors, primary screen, biochemical, fluorescence | 1-phosphatidylinositol 4,5-bisphosphate phosphodiesterase beta-3 (Homo sapiens), Q01970 | Purified PLC-beta3, fluorogenic substrate | inhibition, % at 12.2 µM | 370,000 tested, 0.18% active | AID 720704, 2013; in the data active = inhibition above about 11%;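 also: 0% = median of compound wells on plate and 100% = full blocker control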
# sPLA2-III inh: human group III sPLA2 inhibitors, primary screen, biochemical, QFRET, BODIPY PC-A2 liposome substrate; inhibition, % at 12.2 µM; Group 3 secretory phospholipase A2 (Homo sapiens), Q9NZ20; 370,000 tested, 0.56% active; AID 743126, 2013; QFRET BODIPY PC-A2 liposome hydrolysis, fluorescence;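 active = inhibition above mean plus 3 SD of compounds lying within the high and low control bounds, cut at about 19% in these data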;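 also: 0% = median of test compound wells and 100% = no enzyme DMSO wells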
# PLCg1 inh: PLC-gamma1 enzyme inhibitors, primary screen, biochemical, fluorescence, purified enzyme | fluorogenic substrate | AID 720700, 2013 | inhibition, % at 12.2 µM | 1-phosphatidylinositol 4,5-bisphosphate phosphodiesterase gamma-1 (Homo sapiens), P19174 | 370,000 tested, 0.84% active
# PLCg1 ctr: PLC-gamma1 enzyme inhibitors, counter-screen for PLC-beta3 inhibitor project, biochemical, fluorescence; 3,300 tested, 3.1% active; shares compounds with PLCg1 inh; inhibition, % at 12.3 µM; purified PLC-gamma1, fluorogenic substrate
# PLCbeta3 conf: PLC-beta3 inhibitor confirmation, biochemical, fluorescence, purified enzyme. shares compounds with PLCg1 inh. AID 743261, 2014. inhibition, % at 12.3 µM. fluorogenic substrate fluorescence. 3,300 tested, 1% active; in the data active = inhibition above about 11%
# The depositor's hits bear a star; . = not tested or not shown. Most compounds without a hit are left out; they make up all but 1.6% or so of the library. Rule as the data show it, unless noted: active = inhibition above about 9.5%; inactive = the rest.
SMILES,proCasp7 act,proCasp3 act,PLC-beta3 inh,sPLA2-III inh,PLCg1 inh,PLCg1 ctr,PLCbeta3 conf
Cc1ccc(-c2nc(N)n(C(=O)c3cccnc3)n2)cc1,-2,0,7,6,12*,-5,-1
O=C(Oc1ccc(Br)cc1C(=S)N1CCCC1)c1ccccc1F,8,-4,2,-9,13*,-4,-3
O=C(NCc1ccc(OC(F)(F)F)cc1)C1CCC(=O)N(C2CC2)C1 (stereo unspecified),.,.,-3,8,11*,-1,0
CN(C)CCP(=O)(c1ccccc1)c1ccccc1,9,2,0,-3,-2,.,.
CCCCN(C(=O)COC(=O)c1sccc1C)c1c(N)n(CCC)c(=O)[nH]c1=O,.,.,-1,10,7,.,.
Cc1cc(=O)[nH]c(N2CCN(c3ccc(Cl)cc3)CC2)n1,11,1,-1,2,7,.,.
Nc1cc(Cl)ccc1Oc1ccc2ccccc2c1,5,6,-5,4,14*,-2,-5
CC(=O)Nc1ccc(S(=O)(=O)NCc2cn3ccsc3n2)cc1,3,8,11*,5,11*,-10,-1
C=CC(=O)NC1CCCCN(CC)C1=O (stereo unspecified),.,.,-4,18,4,.,.
O=C(CC[C@H]1O[C@@H](n2ccc(=O)[nH]c2=O)[C@H](O)[C@@H]1O)NCc1cccc2ccccc12,.,.,8,2,6,.,.
CN(Cc1ccccc1)C(=O)[C@@H]1CCCN1C(=O)[C@@H]1CCCN1C(=O)c1cccc2ccccc12,.,.,-2,-5,1,.,.
COC(=O)C(C(=O)OC)C1CCCCC1NS(=O)(=O)c1ccc(C)cc1 (stereo unspecified),.,.,4,11,0,.,.
CN(C)c1ccc(NC(=S)c2ccccn2)cc1,6,-5,-6,13,-1,.,.
O=C(O)CCC(=O)Nc1ccc(Br)cn1,9,-4,3,5,10*,-4,-12
Cc1ccnc2nc(C(=O)OCC(=O)N(C)C3CCCCC3)nn12,.,.,-3,12,3,.,.
COc1cccc(N2CCN(C(=O)C3CCN(S(=O)(=O)c4ccc5c(c4)oc(=O)n5C)CC3)CC2)c1,7,4,-4,5,1,.,.
C[C@@H]1CC=C[C@@H]2[C@H]1C(=O)N(Cc1ccccc1)[C@H]2c1cccc(C#Cc2ccccc2)c1,14,5,-3,2,0,.,.
COc1ccccc1NC(=O)COc1ccc(Br)cc1CNCCCN1CCOCC1,10,7,5,-4,0,.,.
CC1(Cc2cc(Cl)ccc2C(F)(F)F)C(=O)Nc2cc(-c3ccccc3Cl)ccc21 (stereo unspecified),.,.,3,-8,1,.,.
CN(C(=O)COC(=O)c1ccc2ccccc2n1)C1CCCCC1,0,4,4,5,10*,-5,-1
O=C(Nc1cccc(C(=O)N2CCOCC2)c1)C1CCCCC1,.,.,3,-2,3,.,.
Cc1ccc(-c2ccc(/C=N/NC(=S)Nc3ccccc3)o2)cc1[N+](=O)[O-],2,-3,-1,8,9.7*,-13,-14
COC(=O)NC(NC(=S)Nc1ccc([N+](=O)[O-])cc1)C(Cl)(Cl)Cl (stereo unspecified),7,-9,12*,6,5,5,7
Cn1c(NCCCN2CCOCC2)nc2c1c(=O)n(Cc1ccc(Cl)cc1Cl)c(=O)n2C,11,0,3,-4,12*,-13,-3
CCc1ccc(C(=O)Nc2cc(C)on2)o1,6,6,-2,-1,-3,.,.

# Screening results as filed in PubChem.
